Assay results from the EternaBench riboswitch data.

Tested on: MS2 coat protein
Assay: apparent Kd, MS2 coat protein; higher = weaker binding; RNA-MaP array; FMN 200 µM where present
Summary of the method: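 Designs on Illumina sequencing-chip clusters, transcribed by stalled E. coli RNA polymerase, were exposed to SNAP-549-labelled MS2 coat protein in doubling steps from 0.7 or 1.5 nM up to 3 µM, without and then with constant ligand. The buffer held 100 mM Tris-HCl pH 7.5, 80 mM KCl, 4 mM MgCl2, BSA, DTT, yeast tRNA and Tween-20. Apparent Kd values are medians of filtered per-cluster binding-curve fits to green signal normalised to red-channel RNA signal and control-cluster median Fmax.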

[1] = designed as: OFF switch for flavin mononucleotide, no ligand
[2] = ligand present: flavin mononucleotide, designed as: OFF switch for flavin mononucleotide
[3] = designed as: ON switch for flavin mononucleotide, no ligand
[4] = ligand present: flavin mononucleotide, designed as: ON switch for flavin mononucleotide

Row | Sequence | apparent Kd [1] [nM] | apparent Kd [2] [nM] | apparent Kd [3] [nM] | apparent Kd [4] [nM]
1 | CUUUUGUGAGGAUAUCAGUAGUAAAUAAAUAUAAUUACUACUGAGAAGGCACAUGAGGAUCACCCAUGUUCCUC | 39.7 | 274 |  | 
2 | UGGUACUAGGGAGGAUAUGGGAAGAUACAUGAGGAUCACCCAUGUUUAAGAAUGCCGAGAGGCCACUAGAAGGCCCUAGUACCU |  |  | 244 | 12.4
3 | CCUUUGUCAGGAUAUCGAAAAGGGAGGCCAAAAGCCUCCGGUGAGAAGGGACAUGAGGAUCACCCAUGUGAAAA | 46.4 | 159 |  | 
4 | UAGGACUACGUAGGAUAUUAAAUCAUGUACUACAUGAGGAUCACCCAUGUUAAUUUAACAUCAGCUGAGAAGGACGUGGUAAAU |  |  | 120 | 58.5
5 | GCCAACUUAUGAGGAUAUGGCACCUUAUUGGUGCCAGAAGGCAUGUCUCUUGACAUGAGGAUCACCCAUGUAUUAUAGUUGGCA |  |  | 421 | 158
6 | AAUAAACUCACAGGAUAUAGCAUAGGUCGCCUGAACUUACAGGCGACUAUGCUAGAAGGGUGACCACAUGAGGAUCACCCAUGU |  |  | 847 | 168
7 | CAAUAUAACACAGGAUAUGUCUCGUUUACAUGAGGAUCACCCAUGUCCGAAACAGAAGGGUGACCUGAUAUAGGACGUUAGGUG |  |  | 367 | 138
8 | UAAAUUCGAAACAUGAGGAUCACCCAUGUGUUGUGGUUUAUAUAGGAUAUGUGGAUACUUUUUUGACAGAAGGAUGAUGGUACU |  |  | 13.2 | 10.9
9 | UUUCAGUCAGGAUAUCGUUAAUUUAAUUGUUUGUAUUAGUUCGAGAAGGGACAUGAGGAUCACCCAUGUACUUU | 24.3 | 25.5 |  | 
10 | AAUAAACUCACAGGAUAUAGCAGAGGUCGCGUGUACUUACAGGCGACUAUGCUAGAAGGGUGACCACAUGAGGAUCACCCAUGU |  |  | 746 | 137
11 | UCCAUCGUAUGAGGAUAUGGAACUGAAACAGUUCCAGAAGGCAUGUCAAUAGACAUGAGGAUCACCCAUGUAUUAUCGAUGGAA |  |  | 429 | 42.9
12 | UUUUAACAUGAGGAUCACCCAUGUGAGGAUAUCGAAAUUUAUAUUAAUAUUAAUAUAACGAGAAGGCACAUUUU | 52 | 70.2 |  | 
13 | CCUCAGUAAGGAUAUCAGCUUAUGGAGUUGGUAAUGAGAGCUGAGAAGGUACAUGAGGAUCACCCAUGUUAGUU | 27.7 | 73.7 |  | 
14 | UUAUACGUUGAGGAUAUGCGAUUUAGUAUAGUUGUAGAAGGCGAUACAUGAGGAUCACCCAUGUUUAUGGGCAU | 328 | 257 |  | 
15 | UUGCGGGAUUGAGGAUAUUGAGUACAUAUGUUUAACAUGAGGAUCACCCAUGUGGGUUGCGGUAUCGAGAAGGUAACUUACUAC |  |  | 95.8 | 104
16 | AAGUCACGAAUAAUAAUAAGAUCUACAUGAGGAUCACCCAUGUAGGAUAUGCAGUGGAAUACACUGCAGAAGGACAUACGUGAC | 14.1 | 16.7 |  | 
17 | UAAAGUUAAGGAGGAUAUUACAUGAGGAUCACCCAUGUAAUGGGCUCGGUGUAAGAAGGCCUUGAGUCGAAGUUUCGGAUGAGG | 9.55 | 21.4 |  | 
18 | UGGACCGAGCUGUCGGUUGGCUCUUAGGAUAUGACAUGAGGAUCACCCAUGUGGGAUCUAAAUUGUCAGAAGGAGGGUUCUGGG | 48.3 | 40.3 |  | 
19 | GUAGCAUUGAGAGGAUAUCCAUACCGGAAACGGACAUGAGGAUCACCCAUGUGGCGAAAGCCAUGGGAGAAGGCUCUAUGCUAC |  |  | 10.2 | 5.44
20 | UUGGACGUCGUAGGAUAUGGAGGAUAUUCCUACAUGAGGAUCACCCAUGUUGACAUGGAAGAAGGACAGAAGGACGAUGUCCAU |  |  | 10.1 | 4.14
21 | GCAGCAAUUUAAAACAUGAGGAUCACCCAUGUCGAGAGAUAUGAGGAUAUGCAUCGGAUGAAGAUGCAGAAGGCAUUGUGCUGC |  |  | 24.8 | 7.68
22 | GGGUACAUCGGAGGAUAUCAUGUAAAUACAUGAGGAUCACCCAUGUCGAUGGAGACAUCGGAGAUUGAGAAGGCCGAUAUACCG |  |  | 139 | 9.34
23 | GUGUACAGAGGAUAUACACGAAUCUAGCGAAGCUAGGUUUGACAUGAGGAUCACCCAUGUAGAAGGCUGUACAC | 16.1 | 24.2 |  | 
24 | UUCUUACAUGAGGAUCACCCAUGUCAGGAUAUCUCCACACUGCGCUUGCGCAGUGUAUAGAGAAGGGACAGGCU | 49.4 | 47.5 |  | 
25 | CCCAAACUUGGGCUUGGUGGUGCAUAGGAUAUGCUUGAACAUGAGGAUCACCCAUGUGCAACUGUGCAGAAGGGUGCAGGGCCU |  |  | 12.7 | 8.31
26 | UUAAUUAUACAAGGAUAUCUAUUGUUCUUUCGACUUACAUGAGGAUCACCCAUGUUAAUAUAUAUAGAGAAGGUGUAUUUUCAG |  |  | 43.3 | 25.4
27 | UGUGUGUGACAGGAUAUGCUGGUUGUGAGGCGGGUAGAAGGGUCUACAUGAGGAUCACCCAUGUGGCCGGUUGG | 18.7 | 18.7 |  | 
28 | UUAAUGACUGUGAGGAUAUCGGAUAGAUAGAUAUUCGAGAAGGUACAUGAGGAUCACCCAUGUGUGAUUAGAGA | 245 | 291 |  | 

Row | Sequence | apparent Kd [1] [nM] | apparent Kd [2] [nM] | apparent Kd [3] [nM] | apparent Kd [4] [nM]
29 | UGGUACUAGGGAGGAUAUGGGAAGAUACAUGAGGAUCACCCAUGUUUAAGAAUGCCGAGAGGCAACAAGAAGGCCCUAGUACCU |  |  | 532 | 98.9
30 | GUAUUAAAGAUCCAUUUAUUCAACAUGAGGAUCACCCAUGUGCAGGAUAUCGUGUGUUUUAUAUUCGAGAAGGGCAAAUUCAUU | 44.6 | 104 |  | 
31 | AUAUAUAUUAGAGGAUAUGUGUUCAUGUUACAUGAGGAUCACCCAUGUUUAGGUUGAUUGAUCUUACAGAAGGCUAUACAAUGA | 97.2 | 78.5 |  | 
32 | AGAAAACAGGAGAAGGGCCCACGUGAACCUCCAUAUCUGCGAAACAUGAGGAUCACCCAUGUGAGGCAGGAUAUCCAAUUACUU | 9.32 | 38.7 |  | 
33 | AACAGUACAGGAUAUACAUGAGGAUCACCCAUGUGAAGAAUAAGUGGAGUACCACAAAGUAGAAGGGUACUGGA | 26.7 | 132 |  | 
34 | UUCUUACAUGAGGAUCACCCAUGUGUUGUCGUGGGAGGAUAUCCUUGUUCGGUGGCGUUGGGAGAAGGCCUAUGUU |  |  | 39.3 | 73.2
35 | CUUUUGUGAGGAUAUCAGUAGUAAAAUAAUAAAAUUACUACUGAGAAGGCACAUGAGGAUCACCCAUGUUCCUC | 32.5 | 174 |  | 
36 | UUGGACGUCGUAGGAUAUGUAGGAUAUUGCUACAUGAGGAUCACCCAUGUUGACAUGGAAGAAGGACAGAAGGACGAUGUCCAU |  |  | 43.8 | 5.59
37 | UUUUAACAUGAGGAUCACCCAUGUGAGGAUAUCGAAAUUUAUAUUAAUAUUAUUUUAACGAGAAGGCACAUUUU | 76.7 | 84.2 |  | 
38 | CCGAAACCUCAGAAGGACCACAUGAGGAUCACCCAUGUCAAGCAAAACGGUAGGAUAUGAGGGAAAUGUCGAUAUACCCGACAG |  |  | 7.9 | 4.72
39 | CUGGUUGUCGUAGGAUAUGUAGGAUAUUCCUACAUGAGGAUCACCCAUGUUCGCAUGGAAGAAGGACAGAAGGACGAUGACCAC |  |  | 930 | 23.2
40 | GCCCGGGCAAACAUGAGGAUCACCCAUGUGUUAUACUUAAUAUAGGAUAUGUUUAUACUUUUUGGGCAGAAGGAUGGCCCGGGC |  |  | 35.1 | 32.4
41 | AUAUUGUGAGGAUAUCCAAUAUAUGACAUGAGGAUCACCCAUGUUUCCACUCGUACCUCCGGAGAAGGCACUUAAA | 20.5 | 23.2 |  | 
42 | UCAUUGAUUGUGAGGAUAUCGAUGUGAUGGAUUGUCGAGAAGGCACAUGAGGAUCACCCAUGUGGGUGUGGGCU | 864 | 454 |  | 
43 | GAUUUACAUGAGGAUCACCCAUGUGAGGAUAUUGGGCUAGCAGAGUGAAUUCGCUGUCCAAGAAGGUACUGGAA | 32.6 | 32.5 |  | 
44 | CUUUAUCACUAUACAUGAGGAUCACCCAUGUUAUCAUCAUGAGAGGAUAUCGUAUUUGGAUUUUUCGAGAAGGCUCUAUUGUAU |  |  | 152 | 53.9
45 | CUUUGCGUUAGAGGAUAUAUUGUGUGUUACACAAUAGAAGGCUAAACAAACAUGAGGAUCACCCAUGUUGUCCAUGUCGUCGGC |  |  | 16.8 | 21
46 | CACGGGUUAGGAUAUGCAUGGUGAAAAGACGCGAUCCUUAGACAUGAGGAUCACCCAUGUAGAAGGAACGCAAU | 18.6 | 15.9 |  | 
47 | CCGGGACAUGAGGAUCACCCAUGUUUCGUUUAUAGUAAAGCACAGGAUAUGAUGAAACAGGUUUCUCAGAAGGGUGUUCCGAAA |  |  | 63.2 | 67.8
48 | GUGCCUAACUAGAAGGCCGUAUGCAAAGCAUACGGAGGAUAUGGGUUCCGGAAACGGACAUGAGGAUCACCCAUGUGGCACAAA |  |  | 80.4 | 10.6
49 | UGUCGGAGCAGAGGAUAUUACAUGAGGAUCACCCAUGUAUGAACCAAUAGCUGGAAACAGCAAUGUAAGAAGGCGGCUCCGACA | 5.18 | 9.07 |  | 
50 | CCGAUUAGCACAGGAUAUGGGAAUUCGUAGUUUCCAGAAGGGUGAGCCAAUACAUGAGGAUCACCCAUGUGCGGUAGGUCGAGA |  |  | 51.1 | 60.7
51 | AAUAUGUUGCAGAAGGUUAUUUUUAUAACGAUCCAUUUGACAUGAGGAUCACCCAUGUAAUUGAUGAAGGAUAUGCAAUAUAUU | 6.42 | 7.18 |  | 
52 | UUUAUAAAUUAGAAGGCGGGAUGAAUUACAAUAGACAUGAGGAUCACCCAUGUGUAUUCAUGUCUUGAGGAUAUAGUCAUAUAU |  |  | 271 | 110
53 | GGAUAGUGUCGUUAUCCGUAGCGAACAUGAGGAUCACCCAUGUAGGAUAUGUUAUUAAACUAAUAACAGAAGGGCGUGAGUCUC | 429 | 480 |  | 
54 | CGCACACAUGAGGAUCACCCAUGUGAGGAUAUCAUGCUUCGUAGUAAACUACGAAGUGUGAGAAGGCACAUGUC | 31.2 | 102 |  | 
55 | CCUGCACAUGAGGAUCACCCAUGUUAGGAUAUAUUUGACCGUGGAAUUACCAUUGGAAGUAGAAGGAACAUGUA | 16.1 | 18 |  | 
